Results gathered from unrelated publications.
Each line is one published result; the experiments were not run side by side.
ENAH: Protein enabled homolog (ENAH, UniProt Q8N8S7)
SRC: Proto-oncogene tyrosine-protein kinase Src (SRC, Homo sapiens, UniProt P12931)
DPP4: Dipeptidyl peptidase 4 (DPP4, Homo sapiens, UniProt P27487)

SMILES | target | test | conditions | measurement | value
CC(=O)N[C@@H](CO)C(=O)N[C@@H](Cc1ccccc1)C(=O)N[C@@H](CCC(=O)O)C(=O)N[C@@H](Cc1ccccc1Cl)C(=O)N1CCC[C@H]1C(=O)N1CCC[C@H]1C(=O)N1CCC[C@H]1C(=O)N1CCC[C@H]1C(=O)N[C@H](C(=O)N[C@@H](CCC(=O)O)C(=O)N[C@@H](CC(=O)O)C(=O)N[C@@H](CCC(=O)O)C(=O)N[C@@H](CC(C)C)C(N)=O)[C@@H](C)O | ENAH | binding, fluorescence | – | Kd | 0.79 µM
NC(=S)c1cn(C2OC(CO)C(O)C2O)c2ncnc(N)c12 (stereo not drawn) | Activin receptor type-1 (ACVR1, Homo sapiens, UniProt Q04771) | thermal stability, DSF | – | Kd | < 1 µM
Cn1cc(-c2cc(F)cc(N3CCn4c(cc5c4CCCC5)C3=O)c2CO)cc(Nc2ccc(N3CCN(C4COC4)CC3)cn2)c1=O | SRC | enzyme activity, inhibitor, FRET | – | Ki | 0.254 µM
O=C1C=CC(=O)N1CCCCCCCCCCCCCCCCCCN1CCCCC1 | Acetylcholinesterase (ACHE, Homo sapiens, UniProt P22303) | enzyme activity, inhibitor | – | Ki | 20.4 µM
CC[C@H]1NC(=O)[C@@H]2CSC(=N2)[C@H](Cc2ccccc2)N(C)C(=O)[C@@H]2CCCN2C(=O)[C@H](C(C)C)N(C)C(=O)[C@H](Cc2ccccc2)OC(=O)[C@H](C)[C@@H](C)NC(=O)[C@@H]([C@@H](C)O)NC(=O)[C@@H](CC(C)C)N(C)C(=O)[C@@H]2CSC1=N2 | DPP4 | enzyme activity, inhibitor | – | IC50 | 245 µM
CC(=O)N[C@@H](Cc1ccccc1Cl)C(=O)N1CCC[C@H]1C(=O)N1CCC[C@H]1C(=O)N1CCC[C@H]1C(=O)N1CCC[C@H]1C(=O)N[C@H](C(=O)N[C@@H](CCC(=O)O)C(=O)N[C@@H](CC(=O)O)C(=O)N[C@@H](CC(=O)O)C(=O)N[C@@H](CC(C)C)C(N)=O)[C@@H](C)O | ENAH | binding, fluorescence | – | Kd | 3.8 µM
Cn1cc(-c2cccc(N3CCc4c(sc5c4CC(C)(C)C5)C3=O)c2CO)cc(Nc2ccncn2)c1=O | SRC | enzyme activity, inhibitor, FRET | – | Ki | > 3.33 µM
CC(C)[C@H](N)C(=O)N1CCC[C@H]1C(=O)N[C@H](C(=O)N1CCC[C@H]1C(=O)N[C@@H](CC(N)=O)C(=O)O)C(C)C | DPP4 | enzyme activity, inhibitor, absorbance | pH 8 | IC50 | 88.7 µM
CC(=O)N[C@@H](Cc1ccccc1Cl)C(=O)N1CCC[C@H]1C(=O)N1CCC[C@H]1C(=O)N1CCC[C@H]1C(=O)N1CCC[C@H]1C(=O)O | ENAH | binding, fluorescence | – | Kd | 9.9 µM
CC(C)[C@H](N)C(=O)N1CCC[C@H]1C(=O)N[C@H](C(=O)N1CCC[C@H]1C(=O)N[C@@H](Cc1c[nH]c2ccccc12)C(=O)O)C(C)C | DPP4 | enzyme activity, inhibitor, absorbance | pH 8 | IC50 | 92.1 µM
CC(=O)N[C@@H](Cc1ccccc1Cl)C(=O)N1CCC[C@H]1C(=O)N1CCC[C@H]1C(=O)N1CCC[C@H]1C(=O)N1CCC[C@H]1C(=O)N[C@H](C(=O)N[C@@H](CCC(=O)O)C(=O)N[C@@H](CC(=O)O)C(=O)N[C@@H](CCC(=O)O)C(=O)N[C@@H](CC(C)C)C(N)=O)[C@@H](C)O | ENAH | binding, fluorescence | – | Kd | 1.25 µM
CC(C)[C@H](N)C(=O)N1CCC[C@H]1C(=O)N[C@H](C(=O)N1CCC[C@H]1C(=O)N[C@@H](CCCNC(=N)N)C(=O)O)C(C)C | DPP4 | enzyme activity, inhibitor, absorbance | pH 8 | IC50 | 118 µM
CC(=O)P(=O)(O)OCCc1cn([C@H](Cc2ccccc2)C(=O)O)nn1 | 1-deoxy-D-xylulose-5-phosphate synthase (dxs, Escherichia coli, UniProt P77488) | enzyme activity, inhibitor | with preincubation | Ki | 0.09 µM
CC(C)[C@H](N)C(=O)N1CCC[C@H]1C(=O)N[C@H](C(=O)N1CCC[C@H]1C(=O)N[C@@H](CCC(=O)O)C(=O)O)C(C)C | DPP4 | enzyme activity, inhibitor, absorbance | pH 8 | IC50 | 83.4 µM
c1ccc(Nc2cccc3ccccc23)cc1 | lush (Drosophila melanogaster, UniProt O02372) | binding | – | Kd | 0.65 µM
